Screening data from PubChem BioAssay.
KCNQ1 block: blocks the human KCNQ1 potassium channel | P51787 | CHO-K1 KCNQ1, FluxOR thallium flux fluorescence; hits give high values | B-score at 10 µM | 310,000 tested, 1.3% active | AID 2642;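 active = compounds whose thallium flux B-score, printed positive for inhibition, exceeds three library SD while starting fluorescence stays within three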;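 also: channel opened by potassium depolarization with thallium stimulus after 20 min compound exposure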
hERG rescue: hERG (human) protection from proarrhythmic block; Q12809; CHO-hERG, FluxOR thallium flux, dofetilide IC70 present; activation (rescue from dofetilide block), less the hit threshold, % at 10 µM; 310,000 tested, 0.51% active;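 active = activation above the mean of controls blocked by dofetilide plus 5 SD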;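 also: thallium influx through hERG after potassium depolarization seen as dye fluorescence rise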
KCNQ1 act: human KCNQ1 channel potentiation or activation; P51787; CHO-K1 KCNQ1, thallium flux FluxOR fluorescence; hits give high values; B-score at 10 µM; 310,000 tested, 0.35% active; AID 2648;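 active = fluorescence ratio B-score, a plate-corrected score, at least three library SD, with initial intensity B-score within 5 SD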
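assay system = CHO-K1 cells stably expressing KCNQ1 | medium = assay buffer, equal DMSO in all wells | timing = 37 °C overnight plating, 90-min dark dye load, 20-min compound pretreatment | measured by = kinetic FluxOR thallium fluorescence, 10-s 1-Hz baseline, 110-s post-stimulus read | measure = fluorescence change relative to baseline, converted to B score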
KCNK3 block: human KCNK3 channel inhibition, primary screen | O14649 | CHO-KCNK3 thallium flux, FluxOR fluorescence; hits give low values | B-score at 10 µM | 340,000 tested, 0.84% active | AID 602410;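 active = B-score under library mean minus 4 SD, starting fluorescence ratio at most library mean plus 5 SD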;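 also: more negative B-score means stronger inhibition of thallium flux through KCNK3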
Target sequence (O14649 whole entry, looked up): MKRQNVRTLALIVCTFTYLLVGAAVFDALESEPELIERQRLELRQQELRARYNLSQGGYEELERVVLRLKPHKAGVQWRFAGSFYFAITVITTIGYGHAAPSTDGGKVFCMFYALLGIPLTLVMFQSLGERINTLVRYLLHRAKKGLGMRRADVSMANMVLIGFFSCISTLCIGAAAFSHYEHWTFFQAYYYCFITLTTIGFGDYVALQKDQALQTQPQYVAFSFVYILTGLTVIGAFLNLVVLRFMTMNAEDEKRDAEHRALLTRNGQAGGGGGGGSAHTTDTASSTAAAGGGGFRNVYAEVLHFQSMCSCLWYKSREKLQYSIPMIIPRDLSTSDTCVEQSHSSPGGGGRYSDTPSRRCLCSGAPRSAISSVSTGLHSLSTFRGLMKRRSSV
KCNK9 block: inhibitors of human KCNK9 two-pore domain potassium channel | Q9NPC2 | HEK293 KCNK9, FluxOR thallium flux fluorescence; hits give low values | B-score at 10 µM | 310,000 tested, 1.2% active;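 active = ratio B-score over 3 SD below the library mean, with starting fluorescence within 5 SD of its mean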;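 also: negative B-score means less thallium flux so channel inhibition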
* = called active by the depositor; i = inactive; . = not tested or not shown. The list is not random: actives were taken first. Their share in the collection is about 3.1%.

SMILES	KCNQ1 block	hERG rescue	KCNQ1 act	KCNK3 block	KCNK9 block
CCCNC(=S)N1CCN(C(c2ccccc2)c2ccccc2)CC1	i	-8	i	i	i
Cc1cccc(C(=O)OCC(=O)Nc2ccccc2C(=O)NC2CC2)c1	.	.	.	i	.
Cc1ccccc1OCCNc1cc(N2CCCCC2)ccc1[N+](=O)[O-]	i	-4	i	i	-7*
NNC(=O)c1ccc(Cn2cc(Cl)cn2)cc1	i	-3	i	i	i
CCc1ccc(C2CC(c3ccccc3)n3ncnc3N2)cc1 (stereo unspecified)	i	-4	i	i	i
Cc1ccc(S(=O)(=O)N(C)CC(O)Cn2c3ccccc3c3ccccc32)cc1 (stereo unspecified)	i	1	i	i	i
CS(=O)(=O)N(CC(=O)Nc1ccc2c(c1)OCO2)Cc1ccccc1	i	-13	i	i	i
CCCc1nn2c(=O)c(C(c3cccc(Cl)c3)c3c(O)nc4sc(CCC)nn4c3=O)c(O)nc2s1	i	6.1*	i	i	i
COc1ccc(NC(=O)c2ccco2)c(OC)c1	i	-7	i	i	i
CC1(C)[C@@H](O)CC[C@]2(C)C3C(O)C=C4[C@H]5C[C@@](C)(C(=O)O)CC[C@]5(C)CC[C@]4(C)[C@]3(C)CC[C@@H]12 (stereo partly specified)	i	-9	13*	.	i
CCCC(=O)Nc1ccc(C(=O)Nc2cc(C(F)(F)F)ccc2Cl)cc1	i	-5	i	i	i
O=C(NC(=S)Nc1nc(-c2ccc([N+](=O)[O-])cc2)cs1)c1ccco1	i	15*	21*	i	i
COc1ccc(CCCC(=O)N/N=C/c2cccc(OC)c2O)cc1C	i	-11	i	i	i
CCOC(=O)C1C(c2ccccc2)C(C(=O)OCC)C1c1ccccc1 (stereo unspecified)	i	5.7*	i	i	i
CCOc1ccccc1C(=O)NC(C(=O)N(C)Cc1ccc2c(c1)OCO2)C(C)C (stereo unspecified)	.	.	.	-9.2*	.
CN1CCN(C(=O)c2cnn3c(C(F)(F)F)cc(-c4cccs4)nc23)CC1	i	-5	i	i	i
CN(Cc1ccc(Cl)cc1Cl)C(=O)CN1C(=O)NC2(CCCC2)C1=O	i	-4	i	i	i
Cc1ccccc1C(=O)NNC(=S)NC(=O)c1cccs1	i	-8	i	i	i
Cc1ccc2nc(NNC(=O)c3ccc4c(c3)OCCO4)sc2c1	i	-10	i	i	i
Cc1ccc(C2=NN(C(=O)c3ccccc3F)C(c3ccccc3F)C2)cc1 (stereo unspecified)	7*	-5	i	i	i
COc1ccc(-c2csc(NC(=O)C3=NN(c4ccccc4)C(=O)CC3)n2)cc1	i	-11	105*	i	i
CC1CC1c1ccc(/C=C(\C#N)C(=O)Nc2ccccc2Cl)o1 (stereo unspecified)	i	-13	i	i	i
O=C1c2cccc3cccc(c23)N1Cc1ccc(F)cc1	i	-15	i	i	i
CC1(C)C2CCC1(C)C(OCC[N+](C)(C)CC(=O)OC1CCCCC1)C2 (stereo unspecified)	7*	-7	i	i	i
Clc1cccc(N2CCN(Cc3ccc(Br)o3)CC2)c1	i	-9	i	i	i
SMILES	KCNQ1 block	hERG rescue	KCNQ1 act	KCNK3 block	KCNK9 block
Oc1c(C=Nc2ccc(Cl)cn2)sc2ccccc12	i	-13	i	i	i
Cc1ccc(C(=O)CC(=O)c2cc(Cl)ccc2O)cc1	i	-1	30*	i	i
Cc1cc(C(=O)OCC(=O)NC2(C#N)CCCCC2)c(C)o1	.	.	.	i	.
Nc1nnnn1CC(=O)N/N=C/C=C/c1ccccc1	i	-6	i	i	i
COc1ccc(-n2c(=S)[nH]c3ccccc3c2=S)cc1	i	0	16*	i	i
COc1cc(C(F)(F)F)c(C(=O)N(C)Cc2cc(Cl)cc(Cl)c2)cn1	i	-18	i	i	i
CCn1c(=O)c2c(nc3n2CCN3c2ccccc2)n(C)c1=O	i	-6	i	i	i
COc1ccc(/C=N/NC(=O)CCn2nc(C)cc2C)cc1	i	-10	i	i	i
COc1ccccc1CC(=O)Nc1cc2oc3ccccc3c2cc1OC	i	-1	i	i	-6.9*
O=C(c1cc(C(=O)NCCc2ccccc2)c(=O)n(CCc2ccccc2)c1)c1cc(Cl)ccc1O	10*	-14	i	i	i
CCN1C(=O)c2cccc3c(S(=O)(=O)N4CCNCC4)ccc1c23	.	.	.	i	.
Oc1c(N=NC(=S)Nc2ccccc2F)c2ccccc2n1Cc1ccccc1	i	59*	10*	i	i
COc1cc2c(cc1OC)CN(C(=O)c1ccc(-c3ccccc3)cc1)CC2	i	-14	i	i	i
COc1ccc(CC(=O)Nc2c3c(nn2C(C)(C)C)CS(=O)(=O)C3)cc1OC	i	-5	i	i	i
C/C(=N\NC(=O)c1cc2ccccc2cc1O)c1ccc(C)o1	i	8.9*	26*	i	i
Cc1ccc(/C=C/C(=O)c2ccccc(=O)c2O)cc1C	i	9.1*	34*	i	i
COc1ccc(OC)c(C(c2nnnn2CCC(C)C)N2CCN(C(=O)c3ccco3)CC2)c1 (stereo unspecified)	i	-10	i	i	-6.7*
CSc1nc(N)nc2c1ncn2CC(=O)N1CCN(Cc2c(C)cc(C)cc2C)CC1	.	.	.	i	.
O=C(Cc1ccc(Br)cc1)c1ccc(O)cc1O	i	-11	i	i	-8.2*
CCOC(=O)c1sc(NC(=O)c2cc(-c3ccccc3C)nc3ccccc23)c(C#N)c1C	10*	-28	i	i	i
COc1ccc(CCc2ccc3ccccc3n2)cc1	.	.	.	i	.
COc1ccc(/C=C(\C#N)c2nc3ccccc3[nH]2)cc1O	i	-2	i	i	i
COc1cccc([C@@H]2Oc3ccc(OC)cc3C(=O)[C@H]2OC(=O)NCc2ccc3c(c2)OCO3)c1	i	4.6*	i	.	i
COc1ccc(S(=O)(=O)N2CCCCC2)cc1NC(=O)Cc1ccc(Br)cc1	.	.	.	i	.
N#CCCCC1(CCCC#N)OCCO1	.	.	.	i	.
COCCOC(=O)C1=C(C)N=C2SCCC(=O)N2C1c1ccc(C(=O)OC)cc1 (stereo unspecified)	i	-3	i	i	i
O=C1NC(=O)/C(=C/c2ccc(-c3cccc([N+](=O)[O-])c3)o2)S1	12*	-6	i	i	i
